PAFAH1B2 inh: inhibitors of human PAFAH1B2; recombinant PAFAH1B2, FP-rhodamine activity probe, fluorescence polarization; inhibition, % at 3.39 µM; 340,000 tested, 1.2% active; AID 492953;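 active means inhibition above the mean of all tested compounds plus 3 SD, cut at about 24% in these data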;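 further: 0% = enzyme with DMSO and 100% = wells lacking PAFAH1B2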
Target sequence (P68402 whole entry, looked up): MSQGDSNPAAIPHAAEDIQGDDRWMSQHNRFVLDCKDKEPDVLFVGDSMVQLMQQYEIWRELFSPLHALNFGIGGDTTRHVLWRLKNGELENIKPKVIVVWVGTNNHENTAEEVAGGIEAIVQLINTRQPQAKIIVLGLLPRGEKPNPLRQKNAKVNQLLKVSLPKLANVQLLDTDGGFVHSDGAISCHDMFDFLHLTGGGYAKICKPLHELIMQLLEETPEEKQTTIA
ARFGAP1 inh: inhibits rat ARF GTPase activating protein 1; Q62848; Arfgap1-stimulated ARF1 GTP hydrolysis, GDP FP detection; inhibition, % at 16.5 µM; 360,000 tested, 0.26% active;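 active means inhibition above a per-plate limit, mean inhibition of low control wells plus 3 SD, cut at about 25% in these data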;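 further: 0% = DMSO wells with enzyme and 100% = wells lacking Arfgap1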
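Material – truncated rat Arfgap1 GAP domain · Buffer or medium – HEPES-based buffer, pH 7.5 · Reagent – human ARF1(Δ1-17)-GTP substrate · Dosing – 16.5 µM single point, 1.26% DMSO · Schedule – GTP hydrolysis reaction 2 h at 25 °C · Technique – GDP detection by fluorescence polarization · Benchmarks – No-Arfgap1 wells (100%) versus DMSO full-reaction wells (0%) · Repeats – single replicate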
pPAFAH FP inh: inhibitors of human plasma PAF acetylhydrolase (pPAFAH); Q13093; recombinant pPAFAH, FP-rhodamine probe fluorescence polarization; inhibition, % at 3.39 µM; 330,000 tested, 1.5% active;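 active means inhibition above the mean inhibition across the screen plus 3 SD, cut at about 25% in these data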;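 further: inhibitors block binding of the rhodamine activity-based probe so polarization drops; 0% = enzyme with DMSO and 100% = wells lacking pPAFAH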
ASAP1 GAP inh: blocks human ASAP1-stimulated Arf1 GTP hydrolysis; Q9ULH1; GDP FP detection; inhibition, % at 16.5 µM; 360,000 tested, 0.19% active; AID 624377; in the data active means inhibition above about 25%;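 further: 0% = vehicle with enzyme and substrate and 100% = no enzyme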
Target sequence (Q9ULH1 325-724 limits assumed): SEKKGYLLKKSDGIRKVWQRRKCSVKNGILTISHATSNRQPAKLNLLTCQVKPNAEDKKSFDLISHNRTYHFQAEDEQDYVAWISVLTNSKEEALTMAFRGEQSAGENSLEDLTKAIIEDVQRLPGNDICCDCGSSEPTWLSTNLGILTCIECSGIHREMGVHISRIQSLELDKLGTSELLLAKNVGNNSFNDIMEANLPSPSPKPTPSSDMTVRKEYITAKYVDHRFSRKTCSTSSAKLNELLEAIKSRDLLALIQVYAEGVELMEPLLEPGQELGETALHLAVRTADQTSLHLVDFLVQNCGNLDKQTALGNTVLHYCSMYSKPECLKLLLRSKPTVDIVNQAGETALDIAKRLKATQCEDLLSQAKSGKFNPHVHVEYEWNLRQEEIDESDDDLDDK
PAFAH2 inh: PAFAH2 (human) inhibition. Q99487. recombinant PAFAH2, FP-rhodamine activity probe, fluorescence polarization. inhibition, % at 3.39 µM. 340,000 tested, 0.99% active;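 active means inhibition above the mean over all tested compounds plus 3 SD, cut at about 30% in these data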;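 further: inhibitors block probe labeling of enzyme so polarization drops; 0% = enzyme with DMSO and 100% = wells lacking PAFAH2 protein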
PAFAH1B3 inh: blocks human PAF acetylhydrolase 1B catalytic subunit 3; inhibition, % at 3.39 µM; Q15102; recombinant PAFAH1B3, FP-rhodamine probe, fluorescence polarization; 340,000 tested, 0.28% active; AID 492972;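 active means inhibition above the screen-wide average of all tested compounds plus 3 SD, cut at about 25% in these data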;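 further: 0% = enzyme with DMSO only and 100% = wells lacking PAFAH1B3 protein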
PAFAH2 FP conf: confirmation of human PAFAH2 inhibitors; shares compounds with PAFAH2 inh; recombinant PAFAH2, FP-rhodamine activity probe, fluorescence polarization; inhibition, % at 3.39 µM; 2,300 tested, 65% active; AID 493030;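 active means mean inhibition over three repeats above a set limit taken from the earlier primary screen, cut at about 30% in these data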;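 further: inhibitor blocks binding of rhodamine activity probe so polarization falls; 0% = enzyme with DMSO and 100% = wells lacking PAFAH2 protein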
Active calls of the source: *. The list is not random: actives were taken first. Their share in the collection is about 2.7%.

How did Cc1nc2ccccc2nc1N1CCOCC1 do in these assays?
PAFAH1B2 inh: 3; ARFGAP1 inh: -12; pPAFAH FP inh: 0; ASAP1 GAP inh: -5; PAFAH2 inh: -5; PAFAH1B3 inh: -7

What do the screens show for `O=C(Nc1cc(Cl)ccc1O)C1CC(c2ccccc2Cl)=NO1` (stereo not drawn)?
PAFAH1B2 inh: -1; ARFGAP1 inh: 3; ASAP1 GAP inh: 7; PAFAH2 inh: 33*; PAFAH1B3 inh: -5; PAFAH2 FP conf: 22

Results for Cc1cc(NC(=O)COC(=O)c2ccc(C)c(C)c2)no1 ?
PAFAH1B2 inh: -1; ARFGAP1 inh: -7; pPAFAH FP inh: 4; ASAP1 GAP inh: 5; PAFAH2 inh: 52*; PAFAH1B3 inh: 4; PAFAH2 FP conf: 34*

What do the screens show for `CC(=O)Nc1ccc(C(=O)OCC(=O)NCCC2=CCCCC2)cc1`?
PAFAH1B2 inh: -2; ARFGAP1 inh: -9; ASAP1 GAP inh: -8; PAFAH2 inh: 66*; PAFAH1B3 inh: 6; PAFAH2 FP conf: 61*

How did C=CCN1[C@@H](C)[C@H](c2ccccc2)Oc2cccc(N3CCCC3)c2S1(=O)=O do in these assays?
ARFGAP1 inh: 14; ASAP1 GAP inh: 3

How did O=C(CCCN1C(=O)c2cccc3cccc(c23)C1=O)NCc1cccnc1 do in these assays?
PAFAH1B2 inh: 2; ARFGAP1 inh: -3; pPAFAH FP inh: -2; ASAP1 GAP inh: 1; PAFAH2 inh: 1; PAFAH1B3 inh: 5

What do the screens show for `CCc1ccc(NC(=O)c2noc3c2CCC3)cc1`?
PAFAH1B2 inh: 8; ARFGAP1 inh: 3; pPAFAH FP inh: 12; ASAP1 GAP inh: 8; PAFAH2 inh: 31*; PAFAH1B3 inh: 4; PAFAH2 FP conf: 10

Results for COc1ccc(-c2cc(C(F)F)n3ncc(C(=O)N4CCc5ccccc54)c3n2)cc1 ?
PAFAH1B2 inh: 6; ARFGAP1 inh: -1; pPAFAH FP inh: -1; ASAP1 GAP inh: 12; PAFAH2 inh: -2; PAFAH1B3 inh: 8

Results for O=C(O)Cc1ccc(O)cc1 ?
PAFAH1B2 inh: 2; ARFGAP1 inh: 11; pPAFAH FP inh: 2; ASAP1 GAP inh: -3; PAFAH2 inh: 5; PAFAH1B3 inh: 8

How did O=C(COC(=O)c1ccco1)NC1CCCc2ccccc21 (stereo not drawn) do in these assays?
PAFAH1B2 inh: 1; ARFGAP1 inh: 3; pPAFAH FP inh: -2; ASAP1 GAP inh: 8; PAFAH2 inh: 39*; PAFAH1B3 inh: 10; PAFAH2 FP conf: 15

How did COc1ccc(C/C(N)=N/OC(=O)c2ccc(Cl)cc2)cc1 do in these assays?
PAFAH1B2 inh: 5; ARFGAP1 inh: -4; pPAFAH FP inh: 5; ASAP1 GAP inh: -1; PAFAH2 inh: 51*; PAFAH1B3 inh: 5; PAFAH2 FP conf: 39*

How did O=C(OCc1nnc(-c2ccccc2)o1)c1ccc2c(c1)OCO2 do in these assays?
PAFAH1B2 inh: 2; ARFGAP1 inh: -4; pPAFAH FP inh: 3; ASAP1 GAP inh: -1; PAFAH2 inh: 58*; PAFAH1B3 inh: -3; PAFAH2 FP conf: 60*

How did CCc1cc(=O)oc2c3c(cc(OCC(=O)NCCC(=O)O)c12)OC(C)(C)CC3 do in these assays?
PAFAH1B2 inh: 4; ARFGAP1 inh: -2; pPAFAH FP inh: 23; ASAP1 GAP inh: -1; PAFAH2 inh: 38*; PAFAH1B3 inh: 1; PAFAH2 FP conf: 23

Results for O=C(COC(=O)c1ccccc1F)NC1CC1 ?
PAFAH1B2 inh: 5; ARFGAP1 inh: 1; pPAFAH FP inh: 7; ASAP1 GAP inh: -21; PAFAH2 inh: 30*; PAFAH1B3 inh: 7; PAFAH2 FP conf: 28

How did O=S1(=O)c2ccc(Br)cc2OC[C@H](c2ccccc2)N1Cc1ccccc1 do in these assays?
ARFGAP1 inh: -2; ASAP1 GAP inh: -5

How did Cn1c(=O)c2c(ncn2CC(=O)Nc2cc(S(=O)(=O)N3CCCCC3)ccc2O)n(C)c1=O do in these assays?
PAFAH1B2 inh: 1; ARFGAP1 inh: 2; pPAFAH FP inh: -3; ASAP1 GAP inh: -1; PAFAH2 inh: 32*; PAFAH1B3 inh: 3; PAFAH2 FP conf: 21

What do the screens show for `O[C@H]1CN(CC2CCCCC2)[C@@H](c2ccc(Cl)cc2)C[C@@H]1n1cc(C2CC2)nn1`?
ARFGAP1 inh: 8; ASAP1 GAP inh: -1

What do the screens show for `CC(C)NC(=O)N(C)C[C@H]1Oc2c(NC(=O)Nc3ccc(C(F)(F)F)cc3)cccc2C(=O)N([C@H](C)CO)C[C@@H]1C`?
PAFAH1B2 inh: 1; ARFGAP1 inh: 1; pPAFAH FP inh: 15; ASAP1 GAP inh: -11; PAFAH2 inh: 1; PAFAH1B3 inh: -5

Results for O=C(Cc1ccccn1)c1ccc(Cl)cc1 ?
PAFAH1B2 inh: 6; ARFGAP1 inh: -5; pPAFAH FP inh: 3; ASAP1 GAP inh: -4; PAFAH2 inh: -6; PAFAH1B3 inh: 1

Results for C=C(C)c1cccc(C(C)(C)NC(=O)NNC(=O)c2ccccc2O)c1 ?
PAFAH1B2 inh: 1; ARFGAP1 inh: 6; pPAFAH FP inh: 1; ASAP1 GAP inh: -3; PAFAH2 inh: 35*; PAFAH1B3 inh: 19; PAFAH2 FP conf: 30

Results for C=CCCC(=O)N1C[C@H]2CON(C)[C@H]2C[C@H]1c1ccc(Br)cc1 ?
ARFGAP1 inh: -2; ASAP1 GAP inh: -2

How did CCN(CC)S(=O)(=O)c1ccc(Cl)c(NC(=O)COC(=O)c2cccn2C)c1 do in these assays?
PAFAH1B2 inh: 6; ARFGAP1 inh: 7; pPAFAH FP inh: 20; ASAP1 GAP inh: -6; PAFAH2 inh: 31*; PAFAH1B3 inh: 3; PAFAH2 FP conf: 21

What do the screens show for `Cc1cc(-c2cc(NC(=O)Cc3c[nH]c4ccccc34)ccc2N(C)c2cccnc2)ccc1F`?
ARFGAP1 inh: 12; ASAP1 GAP inh: 5

Results for Cc1ccccc1NC(=S)N/N=C/c1ccc(O)cc1O ?
PAFAH1B2 inh: 11; ARFGAP1 inh: -9; pPAFAH FP inh: 5; ASAP1 GAP inh: 8; PAFAH2 inh: 33*; PAFAH1B3 inh: 6; PAFAH2 FP conf: 15

What do the screens show for `CC(C)NC(=O)COC(=O)/C=C/c1ccco1`?
PAFAH1B2 inh: -1; ARFGAP1 inh: 2; pPAFAH FP inh: 5; ASAP1 GAP inh: -10; PAFAH2 inh: 22; PAFAH1B3 inh: 4

How did COc1ccc(C)cc1Nc1n[n+](-c2ccccc2)c(-c2ccc(OC)c(OC)c2OC)s1 do in these assays?
PAFAH1B2 inh: -1; ARFGAP1 inh: 6; pPAFAH FP inh: 10; ASAP1 GAP inh: 5; PAFAH2 inh: 6; PAFAH1B3 inh: 11

What do the screens show for `Cc1ccc2c(c1)/C(=N/OC(=O)c1ccc(F)cc1)CCS2`?
PAFAH1B2 inh: 19; ARFGAP1 inh: -2; pPAFAH FP inh: 4; ASAP1 GAP inh: 3; PAFAH2 inh: 2; PAFAH1B3 inh: 15

What do the screens show for `CC[C@@]1(O)C(=O)OCc2c1cc1n(c2=O)Cc2cc3c(N)cccc3nc2-1`?
PAFAH1B2 inh: -1; ARFGAP1 inh: 2; pPAFAH FP inh: 12; ASAP1 GAP inh: 18; PAFAH2 inh: 11; PAFAH1B3 inh: 2
